Experimental data: ChEMBL document CHEMBL1149661, “Synthesis, biological evaluation, and molecular modeling of 3,5-substituted-N1-phenyl-N4,N4-di-n-butylsulfanilamides as antikinetoplastid antimicrotubule agents” (Bioorg Med Chem, 2007)

Legend:
[1] = system: Trypanosoma brucei brucei; experiment: Growth inhibition against Trypanosoma brucei brucei; format: functional, organism-based
[2] = Inhibition of Leishmania tarentolae tubulin assembly
Outline: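 Purified Leishmania tarentolae tubulin, 1.5 mg/mL, polymerized with or without compound. Assembly read as the absorbance change at 351 nm after 20 min at 30 °C, compared with untreated controls. Assembly kinetics were also followed over time. IC50 is the mean ± SD of at least three independent experiments.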

Leishmania donovani = experiment: Growth inhibition against Leishmania donovani; format: functional, organism-based
Tubulin = Tubulin (Sus scrofa, UniProt P02554+P02550); experiment: Inhibition of porcine tubulin assembly; format: protein assay
Outline: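 Purified porcine brain tubulin at a final 2 mg/mL (raised from 1.5 mg/mL to make control assembly more reproducible). Polymerization read as the absorbance change at 351 nm after 20 min at 30 °C relative to controls. IC50 is the mean ± SD of at least three independent experiments.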

[3] = Toxicity against monkey Vero cells; format: cell-based; details: Chlorocebus sabaeus (monkey)
Tubulin (Sus scrofa) = Tubulin (Sus scrofa) (UniProt P02554+P02550); experiment: Inhibition of porcine tubulin assembly at 100 uM; format: protein assay
Chain of Tubulin (Sus scrofa) (P02550 whole entry, looked up): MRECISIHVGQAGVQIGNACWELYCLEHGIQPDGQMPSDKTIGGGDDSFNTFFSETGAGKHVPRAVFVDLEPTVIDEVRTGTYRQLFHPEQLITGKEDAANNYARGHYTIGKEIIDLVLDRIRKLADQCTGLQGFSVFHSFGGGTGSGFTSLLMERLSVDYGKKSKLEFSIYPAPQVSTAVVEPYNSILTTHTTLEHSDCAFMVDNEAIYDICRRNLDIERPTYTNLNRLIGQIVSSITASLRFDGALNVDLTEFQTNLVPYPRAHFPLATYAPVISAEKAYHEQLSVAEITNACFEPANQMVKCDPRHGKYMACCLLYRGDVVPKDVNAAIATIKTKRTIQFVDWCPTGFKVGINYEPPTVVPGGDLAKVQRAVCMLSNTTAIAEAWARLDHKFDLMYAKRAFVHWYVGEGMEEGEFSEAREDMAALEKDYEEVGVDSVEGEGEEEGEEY
Chain of Tubulin (Sus scrofa) (P02554 whole entry, looked up): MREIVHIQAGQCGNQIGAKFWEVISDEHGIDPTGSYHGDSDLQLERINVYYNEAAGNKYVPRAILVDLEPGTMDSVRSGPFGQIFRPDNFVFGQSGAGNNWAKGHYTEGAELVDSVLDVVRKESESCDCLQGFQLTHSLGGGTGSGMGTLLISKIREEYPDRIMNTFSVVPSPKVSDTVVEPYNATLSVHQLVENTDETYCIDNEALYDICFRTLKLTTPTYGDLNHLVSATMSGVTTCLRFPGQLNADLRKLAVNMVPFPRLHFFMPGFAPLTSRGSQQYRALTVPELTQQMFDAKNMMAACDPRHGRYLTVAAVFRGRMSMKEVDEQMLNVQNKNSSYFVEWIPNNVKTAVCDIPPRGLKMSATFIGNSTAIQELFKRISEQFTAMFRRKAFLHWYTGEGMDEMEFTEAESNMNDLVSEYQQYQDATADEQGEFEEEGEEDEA
Outline: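 Porcine brain tubulin at a final 2 mg/mL, assembled with compound at a single 100 μM. Inhibition taken from the absorbance change at 351 nm after 20 min at 30 °C, relative to controls without compound.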

Compound | IC50 [1] [µM] | IC50 [2] [µM] | IC50 (Leishmania donovani) [µM] | IC50 (Tubulin) [µM] | IC50 [3] [µM] | inhibition (Tubulin (Sus scrofa)) [%]
CCCCN(CCCC)c1c(C(=O)O)cc(S(=O)(=O)Nc2ccccc2)cc1C(=O)O | > 50 | > 100 | > 50 | – | – | –
CCCCN(CCCC)c1c(C(N)=O)cc(S(=O)(=O)Nc2ccccc2)cc1C(N)=O | > 50 | > 100 | > 50 | – | – | –
CCCCN(CCCC)c1c([N+](=O)[O-])cc(S(=O)(=O)Nc2ccccc2)cc1[N+](=O)[O-] | 0.18 | 7.4 | 2.3 | > 40 | 9.7 | –
CCCCN(CCCC)c1c(C(=O)OC)cc(S(=O)(=O)Nc2ccccc2)cc1C(=O)OC | > 50 | > 100 | > 50 | – | – | –
CCCCN(CCCC)c1c(C#N)cc(S(=O)(=O)Nc2ccccc2)cc1C#N | 0.26 | 6.6 | 4.4 | > 50 | 16 | –
CCCCN(CCCC)c1c(Cl)cc(S(=O)(=O)Nc2ccccc2)cc1Cl | 1.6 | 9.1 | 11 | > 50 | 19 | –
Cc1ccc(C(=O)Nc2ccc(S(=O)(=O)O)c3cc(S(=O)(=O)O)cc(S(=O)(=O)O)c23)cc1NC(=O)c1cccc(NC(=O)Nc2cccc(C(=O)Nc3cc(C(=O)Nc4ccc(S(=O)(=O)O)c5cc(S(=O)(=O)O)cc(S(=O)(=O)O)c45)ccc3C)c2)c1 [SURAMIN] | 0.077 | – | – | – | – | –
CCCCN(CCCC)c1c(C(C)=O)cc(S(=O)(=O)Nc2ccccc2)cc1C(C)=O | 1.6 | > 100 | 30 | > 100 | 26 | –
COc1cc([C@@H]2c3cc4c(cc3[C@H](O)[C@H]3COC(=O)[C@H]23)OCO4)cc(OC)c1OC [PODOFILOX] | – | – | – | – | 0.016 | –
CCCCN(CCCC)c1c(N)cc(S(=O)(=O)Nc2ccccc2)cc1N | 4 | > 100 | 12 | > 50 | 27 | 50
N=C(N)c1ccc(OCCCCCOc2ccc(C(=N)N)cc2)cc1 [PENTAMIDINE] | – | – | 2.3 | – | – | –
